# Rows were chosen to be rich in hits. Some 1.9% of all compounds tested hit in one or more screens of this group.
# 697 NFkB inh: inhibitors of PMA/ionomycin-induced NF-kB reporter, 697 cells, primary screen, B-cell NF-kB inhibitor project, cell-based, luminescence, uHTS; 697 B-cell NF-kB luciferase reporter, 16 h; 330,000 compounds, 0.33% hits; inhibition, % at 4 µM; in the data active = inhibition above about 35%
# APP transl inh: inhibitors of APP translation via 5'UTR reporter, primary screen, APP 5'UTR luciferase, SH-SY5Y cells. 190,000 compounds, 0.82% hits. inhibition, % at 2 µM. SH-SY5Y APP 5'UTR-luciferase reporter, luminescence;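 active = inhibition above a set limit, derived from the sample mean plus 3 SD, cut at about 45% in these data; inconclusive = one replicate passes the limit while the other fails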
# Jurkat NFkB inh: inhibitors of induced NF-kB luciferase reporter, primary screen, TCR NF-kB activation inhibitor project, cell-based, luminescence, uHTS. inhibition, % at 4 µM. Jurkat, PMA/ionomycin-induced NF-kB luciferase reporter. AID 435003, 2010. 330,000 compounds, 0.53% hits; in the data active = inhibition above about 50%
# aSyn 5UTR inh: MLPCN primary screen, SNCA 5' untranslated region | alpha-synuclein 5'UTR reporter, inhibitor activity | inhibition, % (tested at 7.5 µM) | 300,000 compounds, 0.82% hits; in the data active = inhibition above about 60%; inconclusive = no clear call, values can overlap the other calls;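 note: H4 neuroglioblastoma cells stably carrying SNCA 5'UTR luciferase fusion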
# H9c2 TAG inh: inhibitors of triacylglycerol accumulation, primary screen, cell-based, uHTS, fluorescence, H9c2 | H9c2 cells, Nile Red lipid (TAG) fluorescence; cells loaded with 200 µM oleic acid | inhibition, % at 12.5 µM | 230,000 compounds, 0.66% hits | AID 651582, 2012;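 active = pattern-corrected inhibition of lipid staining of at least 50% with the nuclear-stain viability signal not falling by more than 50%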
# Lipid droplet: inhibitors of hepatocyte lipid droplet formation, primary screen, imaging, high-throughput imaging, BODIPY stain; AML12 mouse hepatocytes, oleate lipid droplets; inhibition, % at 6.5 µM; 240,000 compounds, 0.4% hits;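 active = lipid droplet intensity inhibited by at least 50%, with more than 500 cells counted; inconclusive = wells with under 300 cells, treated as cytotoxic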
#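 Test system: AML12 mouse liver cells; schedule: overnight exposure; technique: high-content imaging of BODIPY-stained droplets and DAPI nuclei; read-out: % inhibition of corrected integrated BODIPY droplet signal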
# Jurkat NFkB conf: PMA/ionomycin-induced NF-kB reporter inhibitors, Jurkat retest, confirmation, T-cell NF-kB inhibitor project, cell-based, luminescence, single concentration; shares compounds with Jurkat NFkB inh; Jurkat NF-kB luciferase, 16 h; 2,700 compounds, 27% hits; inhibition, % at 4 µM;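 active = inhibition reaching about 45% at 4 µM in either replicate, limit read from the data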
# Numbers stand for hits; 0 = inactive; ? = inconclusive; - = no result shown.
SMILES,697 NFkB inh,APP transl inh,Jurkat NFkB inh,aSyn 5UTR inh,H9c2 TAG inh,Lipid droplet,Jurkat NFkB conf
CCCCC(=O)Nc1ccc2oc(-c3ccncc3)nc2c1,0,0,0,0,0,0,-
COc1ccc(NC(=S)N2CCN(Cc3ccco3)CC2)c(OC)c1,0,0,0,0,-,0,-
Cc1ccc2oc(-c3cccc(N)c3)nc2c1,0,0,0,0,0,0,-
C(=C\c1nc(-c2ccccc2)no1)/c1ccccc1,0,0,0,0,-,0,0
Cc1cccc(NC(=O)c2cc3ccccc3oc2=O)c1,0,-,0,0,0,0,0
COc1ccc(-c2csc(Nc3ccccc3)n2)cc1,0,0,0,0,0,0,0
COc1ccc(/C=N/NC(=O)CCn2cnc(-c3ccccc3)c2-c2ccccc2)cc1OC,0,80,64,0,-,0,0
O=C1CC(c2cc(Br)ccc2F)c2cc3c(cc2N1)CCC3 (stereo unspecified),0,0,72.7,65.1,-,-,48.0
C=CCNC(=S)N/N=C(\C)c1ccccn1,0,93,78,86,-,0,51
COc1ccc2c(Cn3cnc4cc([N+](=O)[O-])ccc4c3=O)cc(=O)oc2c1,0,-,70,72,0,0,0
O=C(CNCC1CCCO1)NCc1ccco1 (stereo unspecified),0,0,0,0,0,0,-
CC(=NCCc1c(C)[nH]c2ccc(C)cc12)C1=C(O)CC(c2ccccc2)CC1=O (stereo unspecified),0,87.5,56.1,0,-,0,0
C=CCOn1c(=O)c(-c2ccc(C)cc2)[n+]([O-])c2ccccc21,0,-,0,0,-,0,-
CCOC(=O)C1(C)CCCN(C(=O)COc2ccccc2)C1 (stereo unspecified),-,-,-,-,0,-,-
CCOC(=O)N1CCN(S(=O)(=O)c2ccc(C(=O)Nc3nnc(CC)o3)cc2)CC1,0,0,0,0,-,0,-
COc1ccc(CCNC(=O)c2nn(C)c3c2CS(=O)(=O)c2ccccc2-3)c(OC)c1,0,-,0,0,-,0,-
O=C(Nc1ccc(N2CCN(C(=O)c3cccs3)CC2)cc1)c1ccc([N+](=O)[O-])o1,0,-,52,106,0,0,0
CCc1ccccc1NC(=O)COC(=O)c1cccs1,0,-,0,0,-,0,-
C=CCNc1ncnc2c1ncn2[C@H]1CN(Cc2cccs2)C[C@@H](CO)O1,-,-,-,-,0,-,-
CC(=NNC(=S)Nc1ccccc1)c1ccccn1,-,-,-,-,0,-,-
CC(=O)NC(c1ccccc1)c1nc(-c2csc3ccccc23)cs1 (stereo unspecified),-,-,-,-,0,-,-
CCCC1COC(Cn2cncn2)(c2ccc(C)cc2)O1 (stereo unspecified),0,0,0,0,-,-,-
O=[N+]([O-])c1cccc(NC2=NCCC2)c1,0,0,0,0,-,0,-
Cc1cc(Cl)cc2sc(NC(=O)c3ccco3)nc12,0,-,0,0,0,0,-
Cn1nc(-c2ccccn2)nc2c(=O)n(C)c(=O)nc1-2,0,59,56,94,0,0,95
SMILES,697 NFkB inh,APP transl inh,Jurkat NFkB inh,aSyn 5UTR inh,H9c2 TAG inh,Lipid droplet,Jurkat NFkB conf
Cc1ccccc1/C=N/NC(=O)Cc1ccc(Cl)cc1,0,0,0,0,0,0,-
CCc1cccc(NC(=O)c2cnn(-c3ccccc3)c2C)c1,0,-,0,0,-,0,-
c1ccc(Nc2nc(-c3ccccc3)ns2)cc1,0,-,0,0,-,0,0
Cc1ccc(N/C(N)=N/c2nc(C)cc(N3CCCCC3)n2)c(C)c1,0,0,89,0,0,0,0
COc1ccc(Br)cc1C(=O)Nc1cccc(NC(=O)c2ccco2)c1,0,0,0,0,0,-,-
COc1cc(/C=N/n2cnn(Cc3ccccc3Cl)c2=S)cc(OC)c1OC,0,0,0,0,-,0,-
O=C(O)/C=C1\NC(=O)c2ccccc21,0,0,0,0,0,-,-
COc1cccc(N2CCN(c3ccc([N+](=O)[O-])cn3)CC2)c1,0,-,64,0,-,0,0
COc1ccc2[nH]c3c(N4CCC(O)(c5cccc(C(F)(F)F)c5)CC4)ncnc3c2c1,0,0,51,0,0,-,0
CCCC(=O)Nc1ccc2nn(-c3ccc(OC)cc3)nc2c1,0,-,0,0,0,0,-
CCCc1cc(C(=O)Nc2cc(C)ccc2O)no1,0,-,92,0,-,0,61
CCOC(=O)c1sc(=S)n(-c2ccc(OC)cc2)c1C,0,-,0,0,0,0,-
COc1ccc(CNC(=O)c2c(C)oc3c2C(=O)c2ccccc2C3=O)cc1,0,0,60,103,101,0,59
Cc1cc(C)c2sc(NC(=O)C3=COCCO3)nc2c1,0,-,0,0,0,0,0
CCSc1nccc(-c2nn(-c3ccc(C)cc3)ccc2=O)n1,0,-,50.8,0,0,0,0
COc1ccc(OCC(=O)Nc2ccc(OC)c(S(=O)(=O)N3CCCCC3)c2)cc1,0,-,50,0,0,-,0
N=c1c(C(=O)NCc2ccccc2)cc2c(=O)n3ccccc3nc2n1CCCN1CCOCC1,0,-,0,-,0,-,-
Fc1ccc2[nH]c3c(N4CCc5ccccc5C4)ncnc3c2c1,0,-,50,0,0,0,63
COc1ccc(-c2oc(=O)c3cc(OC)c(OC)cc3c2-c2ccc3c(c2)OCO3)cc1,0,-,0,-,0,-,-
COc1ccc(S(=O)(=O)N2CCOC2CNC(=O)C(=O)NCc2ccccn2)cc1C (stereo unspecified),0,-,0,0,0,0,-
CN(C)S(=O)(=O)c1ccc(Nc2nc(C3CC3)nc3c2nnn3Cc2ccccc2Cl)cc1,0,0,57,0,-,0,65
Cc1nn(C)cc1C(=O)Nc1cc(Oc2ccc(Cl)cc2)cc([N+](=O)[O-])c1,0,0,0,0,-,0,-
COc1ccccc1-c1cc(C(=O)Nc2cccnc2Cl)no1,0,-,0,0,-,0,-
COc1ccc(-c2nc3ccc([N+](=O)[O-])cc3[nH]2)cc1,-,0,-,0,-,0,-
COc1ccc2cc(-c3ccsc3)ncc2c1,0,-,0,-,0,-,0
CCN(CC)c1ccc(NC(=O)c2cccc(OC)c2)c(C)c1,0,0,0,0,0,0,-
CCOC(=O)C1CCN(S(=O)(=O)c2c(Cl)ccc3nonc23)CC1,0,-,72,0,0,0,0
CC(C)[C@H](NC(=O)c1ccccc1)C(=O)OCC(=O)Nc1sccc1C(N)=O,0,-,0,-,0,-,-
Cn1c(SC2=CS(=O)(=O)c3ccccc32)nc2ccccc21,0,72,74,0,0,-,0

# Source: PubChem
